Only some compounds are listed: those with a hit (about 1.8% of all), similar ones and a draw of the others.
M4 ag – agonists of human muscarinic M4 receptor (CHRM4) | P08173 | CHO-K1 hM4/Gqi5, Fluo-8 calcium fluorescence; vehicle 0%, full acetylcholine response 100% | activation, % at 3 µM | actives 0.14% (n = 360,000) | AID 624127;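 active means activation above the run mean over all test wells plus 3 SD, cut at about 32% in these data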;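 further: peak over basal fluorescence ratio per well then scaled between controls; 0% = DMSO wells and 100% = acetylcholine at EC100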
Target sequence (P08173 whole entry, looked up): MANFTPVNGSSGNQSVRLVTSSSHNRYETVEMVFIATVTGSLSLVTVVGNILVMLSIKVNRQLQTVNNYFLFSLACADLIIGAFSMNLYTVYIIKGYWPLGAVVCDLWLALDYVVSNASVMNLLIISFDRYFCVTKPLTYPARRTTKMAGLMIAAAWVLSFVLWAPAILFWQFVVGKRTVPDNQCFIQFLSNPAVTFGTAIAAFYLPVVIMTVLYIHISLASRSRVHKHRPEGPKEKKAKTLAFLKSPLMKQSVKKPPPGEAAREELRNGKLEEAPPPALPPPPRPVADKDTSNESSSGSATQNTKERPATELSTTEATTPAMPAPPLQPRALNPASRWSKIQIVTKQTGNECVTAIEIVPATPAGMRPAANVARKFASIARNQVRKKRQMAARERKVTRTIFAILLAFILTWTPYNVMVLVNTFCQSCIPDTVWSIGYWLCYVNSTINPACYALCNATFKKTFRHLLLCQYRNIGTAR
CHRM5 PAM – CHRM5 positive allosteric modulation; P08912; CHO-K1 hM5, Fluo-8 calcium, ACh EC20 PAM; 0% = ACh EC20, 100% = ACh EC100; activation, % at 3 µM; actives 0.3% (n = 360,000);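 active means activation above the run cutoff, the mean activation of all test compounds plus 3 SD, cut at about 18% in these data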
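Assay system – human M5 receptor in CHO-K1 cells · Read-out – % activation, ACh-normalized · Technique – Fluo-8 calcium fluorescence · Dosing – single-point, 3 µM nominal · Incubation – Fluo-8 loading 80 min at 37 °C plus 30 min room temperature · Repeats – singlicate, one well per test compound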
M4 antag – CHRM4 antagonism in calcium assay; CHO-hM4 cells, ACh EC80, Fluo-8 calcium fluorescence; inhibition, % at 3 µM; actives 0.73% (n = 360,000);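 active means inhibition above its plate's cutoff, the mean inhibition of sample wells plus 3 SD, cut at about 27% in these data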;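 further: 0% = acetylcholine EC80 with DMSO and 100% = DMSO without agonist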
M5 ag – CHRM5 agonism in calcium assay; CHO-K1 hM5 cells, Fluo-8 calcium fluorescence; 0% DMSO wells, 100% maximal acetylcholine response; P08912; actives 0.19% (n = 360,000); activation, % at 3 µM;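 active means activation above the run's mean over test compounds plus 3 SD, cut at about 23% in these data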;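 further: signal is peak over basal fluorescence ratio across the kinetic read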
CHRM4 PAM – CHRM4 positive allosteric modulation | P08173 | CHO-K1 hM4/Gqi5, Fluo-8 calcium fluorescence, ACh EC20; 0% = ACh EC20, 100% = maximal ACh | activation, % at 3 µM | actives 0.4% (n = 360,000) | AID 624126;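 active means activation above its plate's cutoff, the mean activation of sample wells plus 3 SD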
M5 antag – blocks acetylcholine activation of human M5 receptor; CHO-hM5 cells, Fluo-8 calcium fluorescence, ACh EC80; inhibition, % at 3 µM; actives 0.59% (n = 360,000);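 active means inhibition above a per-plate cutoff, the mean of that plate's test compounds plus 3 SD, cut at about 27% in these data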;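 further: 0% = acetylcholine EC80 with DMSO and 100% = DMSO without agonist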
* marks the source's active call; other numbers are inactive results.

SMILES | M4 ag | CHRM5 PAM | M4 antag | M5 ag | CHRM4 PAM | M5 antag
Cn1c(=O)n(Cc2ccccc2Cl)c2ccccc21 | -0.6 | -2.6 | 0.0 | -3.4 | 1.4 | 43.1*
Cc1ccc(C)c(NC(=S)N2CCC(NC(=O)c3ccccc3)CC2)c1 | 0.9 | 5.0 | -23.2 | -3.0 | 12.4 | -7.5
C#CCOCCOCCOCCNc1nc(N2CCN(C(=O)CCCCCCCCCCNC(=O)[C@@H](CCC(=O)O)n3cc(CCCCCN)nn3)CC2)nc(N2CCN(C(=O)CCCCCCCCCCNC(=O)[C@H](CCCCN)n3cc(C[C@@H](C)CC)nn3)CC2)n1 | 32.9* | -0.5 | 4.4 | -0.2 | -11.9 | 9.5
Cc1ccc(-c2csc(NC(=O)c3cc([N+](=O)[O-])ccc3N3CCOCC3)n2)cc1 | 0.2 | -0.2 | 0.8 | -2.7 | 2.9 | 8.2
O=C(/C=C/c1ccc(Br)o1)Nc1nccs1 | 1.6 | 12.5 | -12.7 | 0.1 | 7.8 | -16.0
CN(CC(=O)Nc1cccc(C#N)c1)Cc1ccc(Cl)cc1 | 2.9 | 0.5 | -9.4 | -3.5 | 6.0 | 5.8
OC1(c2cccc(C(F)(F)F)c2)CCN(c2ncnc3c2[nH]c2ccc(F)cc23)CC1 | 14.5 | -21.7 | 20.2 | 0.7 | -18.6 | 31.0*
COc1ccc(OC)c(-c2csc(NC(=O)c3ccc(F)cc3)n2)c1 | 2.3 | -1.1 | -11.1 | -9.1 | -1.3 | 7.5
COc1ccc(CN2C(=O)CNC2=S)cc1 | 0.3 | 1.9 | 6.1 | -5.5 | -6.0 | 0.3
Cc1cccc(NC(=O)c2cccc(NC(=O)c3ccco3)c2)c1C | 4.0 | 1.5 | 5.4 | 5.3 | -5.1 | 12.4
CC(Oc1ccccc1)C(=O)Nc1ccc(C(N)=O)cc1 (configuration not stated) | 3.8 | -3.1 | 3.7 | 1.7 | 9.4 | 2.6
Cc1cccc(C)c1C(=NCCN(C)C)c1ccccc1 | 2.5 | -31.3 | 11.4 | -18.1 | -44.0 | 47.6*
COc1ccccc1N1CCN(C(=O)c2cccc3c(=O)c(C)c(-c4ccccc4)oc23)CC1 | 15.5 | -18.9 | -12.9 | 25.9* | -13.1 | 12.2
COC(=O)C1CCN(C(=O)COC(=O)CSc2ccc(C(N)=O)cc2[N+](=O)[O-])CC1 | 1.3 | -0.3 | -8.7 | 4.1 | 4.2 | 9.7
COc1ccc(C(=O)C=Cc2ccc3c(c2)OCO3)cc1OC | 3.5 | 0.2 | 9.1 | -0.3 | -6.6 | 1.4
CCc1ccc(S(=O)(=O)NCc2ccc(C(=O)NCCN(Cc3ccccc3)C(C)C)cc2)cc1 | 12.4 | -18.0 | 24.1 | 1.0 | -15.2 | 29.1*
CCN1/C(=C/c2cc[n+](CCCS(=O)(=O)[O-])c3ccccc23)Sc2ccccc21 | 0.4 | 5.5 | 2.2 | -0.5 | 1.3 | -0.4
COc1ccc(CNC(=O)COC(=O)C(CCSC)NC(=O)c2ccco2)cc1OC (configuration not stated) | 2.9 | -5.0 | -1.3 | 2.4 | 5.1 | 12.9
CC1=C/C(=C\C=C(C#N)C#N)N(C)c2ccccc21 | 9.6 | -12.6 | 1.8 | 42.6* | -0.9 | 17.1
CCc1c(C2(O)CCCCC2)[nH]c2cc(C(F)(F)F)ccc12 | 0.6 | -22.9 | 41.6* | -5.7 | -15.6 | 10.1
CC(CN(C)C)CN1c2ccccc2Sc2ccccc21 (configuration not stated) | 9.1 | -19.0 | 82.1* | 1.2 | -18.0 | 97.9*
COc1ccc2c3c([nH]c2c1)[C@H]1C[C@H]2[C@H](C[C@@H](O)[C@H](OC)[C@H]2C(=O)O)CN1CC3 | 1.8 | -18.0 | 46.2* | 0.6 | -16.1 | 14.7
Fc1ccccc1CN1CCCN(C(=S)Nc2cccc(Cl)c2)C1 | 23.2 | -27.2 | 11.1 | 2.9 | -17.2 | 28.5*
Cc1[nH]c2ccccc2c1/C=N/NC(=O)c1cc(-c2ccncc2)nc2ccccc12 | 12.9 | 31.1* | 1.4 | 1.1 | -6.3 | 24.1
CS(=O)(=O)N(CC(=O)Nc1ccccc1C(=O)NCc1ccccc1)c1ccc2c(c1)OCCO2 | 6.9 | -9.4 | 10.2 | 9.9 | -17.5 | -6.1
SMILES | M4 ag | CHRM5 PAM | M4 antag | M5 ag | CHRM4 PAM | M5 antag
Cc1cc(C)c2c(N)c(C(=O)NN)sc2n1 | 0.5 | 1.4 | -4.4 | 0.1 | -0.4 | 7.5
O=C1Nc2ccc(Br)cc2/C1=C/C(=O)c1ccc2c(c1)OCO2 | 5.2 | 4.2 | 46.9* | 33.8* | -28.6 | 22.3
COc1ccc(-n2c(SCC(=O)N(C)C3CCS(=O)(=O)C3)nc3ccc(O)cc3c2=O)cc1OC (configuration not stated) | 1.3 | -8.2 | 0.4 | -1.5 | -1.4 | 29.3*
CC(C)C1CC(CCN)(c2ccccc2)CCO1 (configuration not stated) | 0.7 | 2.5 | 48.1* | -12.5 | -12.6 | 7.2
O=C1c2ccccc2C(=O)c2cc(N3CCCCC3)ccc21 | 10.7 | -13.2 | 1.6 | 72.0* | 3.4 | 34.4*
CCN(C(=O)COC(=O)c1ccc([N+](=O)[O-])o1)c1cccc2ccccc12 | 2.8 | 3.1 | -6.7 | 2.7 | 15.4 | 10.7
CC1(C(=O)O)CCN1C(=O)c1cccc(OC(F)(F)F)c1 (configuration not stated) | 1.7 | 0.3 | -8.5 | -0.5 | 3.6 | -1.3
O=S(=O)(C/C(=C/CO)S(=O)(=O)c1ccccc1)c1ccccc1 | 0.4 | 1.8 | 30.4* | -0.4 | 0.8 | 3.2
COc1cccc(C(C)(O)c2nc(-c3ccc(S(C)(=O)=O)cc3)cs2)c1 (configuration not stated) | 6.7 | -5.1 | -4.1 | 1.9 | 1.5 | -10.5
O=C(CNCCc1ccc(F)cc1)Nc1cc(F)ccc1F | 1.7 | -3.3 | -1.9 | -0.8 | 0.1 | 6.7
CN(C)CCN(C(=O)c1ccc(C(=O)c2ccccc2)cc1)c1nc2cc3c(cc2s1)OCCO3 | 1.0 | 0.5 | -9.3 | -6.0 | 2.5 | 6.9
O=C(c1cc(-c2cccs2)nn1-c1ccccc1)N1CCN(S(=O)(=O)c2ccccc2)CC1 | 14.8 | -19.1 | -17.1 | 0.2 | -5.5 | 11.9
CCOC(=O)c1ccc(N2CN(CCc3ccccc3)CNC2=S)cc1 | 1.3 | -2.9 | 5.5 | 1.0 | 2.5 | 2.0
C/C(=N\NC(=O)C1CC1)c1ccc(C)cc1C | -0.1 | 4.0 | 7.5 | 4.6 | 2.1 | -3.7
CN(C)C(=O)C1Cc2ccccc2CN1S(=O)(=O)c1ccc(F)cc1 (configuration not stated) | -0.2 | -0.3 | -7.4 | -3.5 | -0.7 | 11.9
CC(C)(C)CN1CCC(Oc2cccc(C(=O)N3CCNC(=O)C3(C)C)c2)CC1 | 1.0 | -10.3 | 24.2 | -10.7 | -13.7 | 30.9*

Assay outcomes as filed in PubChem BioAssay.
